Test results published in PubChem BioAssay AID624081 (The Scripps Research Institute Molecular Screening Center, 2012).
“And” between values parts separate entries of the source, which are not always exact repeats. Identical values can stand only once. The source made the active and inactive calls.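 How the source made its calls: active means inhibitor concentration giving a fourfold drop in imipenem MIC is at most 10 µM; inactive means fourfold MIC drop needs more than 10 µM.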

Assays:
[1] = system: VIM-2 E. coli growth with imipenem, OD600, 18 h; assay: imipenem potentiation in VIM-2-expressing E. coli, late-stage follow-up, MIC 4-fold reduction, powder samples (AID 624081)
In short: (§1)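 Test system: VIM-2-transformed Escherichia coli, checkerboard broth microdilution with imipenem / Medium: cation-adjusted MH broth / Dosing: compound two-fold series, checkerboard layout / Times: aerobic incubation of at least 18 h at 37 °C / Also added: imipenem, two-fold series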

[2] = as above; conditions: VIM-2 E. coli growth with imipenem, OD600, 18 h; measured here: max imipenem potentiation fold
In short: as §1

Row | Compound | MIC [1] | fold potentiation [2]
1 | CC(C)(C)OC(=O)N1CCN(NC(=O)CN2C(=O)/C(=C/c3c(Cl)cccc3Cl)SC2=S)CC1 | 6.2 µM | 8
2 | O=C(O)CN1C(=O)/C(=C/c2c(Cl)cccc2Cl)SC1=S | 3.12 µM | 8
3 | O=C(CN1C(=O)/C(=C/c2c(Cl)cccc2Cl)SC1=S)NCc1ccccc1Br | > 100 µM (inactive) | 
4 | CCN(CC)OC(=O)CN1C(=O)/C(=C/c2c(Cl)cccc2Cl)SC1=S | 6.2 µM | 8
5 | O=C(CN1C(=O)/C(=C/c2ccccc2Cl)SC1=S)Nc1ccc(O)cc1 | > 100 µM (inactive) | 
6 | CN(NC(=O)CN1C(=O)/C(=C/c2c(Cl)cccc2Cl)SC1=S)c1ccc(Cl)nn1 | > 100 µM (inactive) | 
7 | O=C(CN1C(=O)/C(=C/c2c(Cl)cccc2Cl)SC1=S)NCCc1c[nH]c2ccccc12 | > 100 µM (inactive) | 
8 | O=C(CN1C(=O)/C(=C/c2c(Cl)cccc2Cl)SC1=S)NOCc1ccccc1 | > 100 µM (inactive) | 
9 | CN1CCN(NC(=O)CN2C(=O)/C(=C/c3ccccc3F)SC2=S)CC1 | > 100 µM (inactive) | 
10 | CN1CCN(NC(=O)CN2C(=O)/C(=C/c3c(C(F)(F)F)ccc(Cl)c3Cl)SC2=S)CC1 | 1.56 µM | 8
11 | CN1CCN(NC(=O)CN2C(=O)/C(=C/c3ccccc3Cl)SC2=S)CC1 | 50 µM (inactive) | 
12 | O=C(CN1C(=O)/C(=C/c2c(Cl)cccc2Cl)SC1=S)NC[C@@H]1CCCO1 | > 100 µM (inactive) | 
13 | CN1CCC(NC(=O)CN2C(=O)/C(=C/c3c(Cl)cccc3Cl)SC2=S)CC1 | 12.5 µM (inactive) | 8
14 | COc1ccc(CNC(=O)CN2C(=O)/C(=C/c3c(Cl)cccc3Cl)SC2=S)cc1 | > 100 µM (inactive) | 
15 | O=C(CN1C(=O)/C(=C/c2c(Cl)cccc2Cl)SC1=S)Nc1ccc(I)cn1 | > 100 µM (inactive) | 
16 | O=C(CN1C(=O)/C(=C/c2ccccc2Cl)SC1=S)NCCc1cnc[nH]1 | > 100 µM (inactive) | 
17 | Cc1cc(NC(=O)CN2C(=O)/C(=C/c3c(Cl)cccc3Cl)SC2=S)no1 | > 100 µM (inactive) | 
18 | O=C(CN1C(=O)/C(=C/c2c(Cl)cccc2Cl)SC1=S)NCc1ccccn1 | 6.2 µM | 8
19 | CN1CCN(NC(=O)CN2C(=O)/C(=C/c3c(F)cccc3C(F)(F)F)SC2=S)CC1 | 25 µM (inactive) | 8
20 | CN1CCN(C(=O)CN2C(=O)/C(=C/c3c(Cl)ccc(Cl)c3Cl)SC2=S)CC1 | 6.25 µM | 

Row | Compound | MIC [1] | fold potentiation [2]
21 | O=C(CN1C(=O)/C(=C/c2c(Cl)ccc(Cl)c2Cl)SC1=S)NCc1ccccn1 | 3.12 µM | 
22 | Cc1cc(C)n(NC(=O)CN2C(=O)/C(=C/c3c(Cl)cccc3Cl)SC2=S)c(=O)c1 | 3.12 µM | 8
23 | CC(C)(C)OC(=O)N1CCN(NC(=O)CN2C(=O)/C(=C/c3c(Cl)ccc(Cl)c3Cl)SC2=S)CC1 | 1.56 µM | 
24 | COC(=O)CNC(=O)CN1C(=O)/C(=C/c2c(Cl)cccc2Cl)SC1=S | > 100 µM (inactive) | 
25 | O=C(CN1C(=O)/C(=C/c2c(Cl)cccc2Cl)SC1=S)NN1CCCCC1 | 6.2 µM | 8
26 | CN1CCN(NC(=O)CN2C(=O)/C(=C/c3c(Cl)cccc3Cl)SC2=S)CC1 | 6.25 µM and 12.5 µM (inactive) | 8
27 | C=CCONC(=O)CN1C(=O)/C(=C/c2c(Cl)cccc2Cl)SC1=S | > 100 µM (inactive) | 
28 | O=C(CN1C(=O)/C(=C/c2c(Cl)ccc(Cl)c2Cl)SC1=S)NN1CCNCC1 | 12.5 µM (inactive) | 
29 | O=C(CN1C(=O)/C(=C/c2c(Cl)cccc2Cl)SC1=S)Nc1ccccc1 | > 100 µM (inactive) | 
30 | CC(C)(C)NC(=O)CN1C(=O)/C(=C/c2c(Cl)cccc2Cl)SC1=S | > 100 µM (inactive) | 
31 | O=C1/C(=C/c2c(Cl)cccc2Cl)SC(=S)N1Cc1ccncc1 | 12.5 µM (inactive) | 8
32 | CCOC(=O)c1c(NC(=O)CN2C(=O)/C(=C/c3c(Cl)cccc3Cl)SC2=S)sc2c1CCCC2 | > 100 µM (inactive) | 
33 | O=C(CN1C(=O)/C(=C/c2c(Cl)cccc2Cl)SC1=S)Nc1ccccn1 | > 100 µM (inactive) | 
34 | O=C(CN1C(=O)/C(=C/c2c(Cl)cccc2Cl)SC1=S)NC[C@H]1CCCO1 | > 100 µM (inactive) | 
35 | O=C(CN1C(=O)/C(=C/c2c(Cl)cccc2Cl)SC1=S)NC1CCCCC1 | > 100 µM (inactive) | 
36 | CN1CCN(NC(=O)CN2C(=O)/C(=C/c3c(Cl)ccc(C(F)(F)F)c3Cl)SC2=S)CC1 | 0.781 µM | 8
37 | COC(=O)CN1C(=O)/C(=C/c2c(Cl)cccc2Cl)SC1=S | 12.5 µM (inactive) | 8
38 | O=C(CN1C(=O)/C(=C/c2c(Cl)cccc2Cl)SC1=S)Nc1ccccc1F | > 100 µM (inactive) | 
39 | O=C(CN1C(=O)/C(=C/c2c(Cl)cccc2Cl)SC1=S)Nc1ccncc1 | 12.5 µM (inactive) | 8
40 | CN1CCN(NC(=O)CN2C(=O)/C(=C/c3c(F)cccc3Cl)SC2=S)CC1 | 12.5 µM (inactive) | 

Row | Compound | MIC [1] | fold potentiation [2]
41 | O=C(CN1C(=O)/C(=C/c2c(Cl)cccc2Cl)SC1=S)NCc1ccncc1 | 12.5 µM (inactive) | 
42 | O=C(CN1C(=O)/C(=C/c2c(Cl)cccc2Cl)SC1=S)Nc1cccnc1 | 3.12 µM | 8
43 | O=C(CN1C(=O)/C(=C/c2c(Cl)cccc2Cl)SC1=S)Nc1ccc(Br)cn1 | > 100 µM (inactive) | 
44 | O=C(CN1C(=O)/C(=C/c2c(Cl)cccc2Cl)SC1=S)Nc1ccc(Cl)cn1 | > 100 µM (inactive) | 
45 | CN1CCN(NC(=O)CN2C(=O)/C(=C/c3c(Cl)ccc(Cl)c3Cl)SC2=S)CC1 | 3.12 µM | 8
46 | O=C1NC(=S)S/C1=C\c1c(Cl)cccc1Cl | > 100 µM (inactive) | 
47 | NC(=O)CN1C(=O)/C(=C/c2c(Cl)cccc2Cl)SC1=S | 25 µM (inactive) | 
48 | CN1CCN(C(=O)CN2C(=O)/C(=C/c3c(Cl)cccc3Cl)SC2=S)CC1 | 12.5 µM (inactive) | 8
49 | O=C(CN1C(=O)/C(=C/c2c(Cl)cccc2Cl)SC1=S)Nc1cc([N+](=O)[O-])ccc1O | 3.12 µM | 8
50 | C=CCNC(=O)CN1C(=O)/C(=C/c2c(Cl)cccc2Cl)SC1=S | > 100 µM (inactive) | 
51 | CN(NC(=O)CN1C(=O)/C(=C/c2c(Cl)cccc2Cl)SC1=S)c1ncc(C(F)(F)F)cc1Cl | > 100 µM (inactive) | 
52 | CN(C)CCNC(=O)CN1C(=O)/C(=C/c2ccccc2Cl)SC1=S | > 100 µM (inactive) | 
53 | CN(C)CCNC(=O)CN1C(=O)/C(=C\c2ccccc2Cl)SC1=S | > 100 µM (inactive) | 
54 | O=C(CN1C(=O)/C(=C/c2c(Cl)cccc2Cl)SC1=S)NN1CCNCC1 | 3.12 µM | 8
55 | O=C(O)CN1C(=O)/C(=C/c2c(F)cccc2C(F)(F)F)SC1=S | 25 µM (inactive) | 8
56 | O=C(CN1C(=O)/C(=C/c2c(Cl)cccc2Cl)SC1=S)Nn1cnnc1 | > 100 µM (inactive) | 
57 | Cc1c(N2C(=O)/C(=C/c3c(Cl)cccc3Cl)SC2=S)c(=O)n(-c2ccccc2)n1C | 12.5 µM (inactive) | 8
58 | CC(C)N1CCN(NC(=O)CN2C(=O)/C(=C/c3c(Cl)cccc3Cl)SC2=S)CC1 | 12.5 µM (inactive) | 16
